According to ChEMBL document CHEMBL4513216, “Probing the Open Global Health Chemical Diversity Library for Multistage-Active Starting Points for Next-Generation Antimalarials” (ACS Infect Dis, 2020):

Experiment: Toxicity liver stage against HepG2, at 10uM
Format: cell-based
Design: test concentration 10 uM, cell line HepG2-A16-CD81EGFP
Conditions: human, HepG2-A16-CD81EGFP cells; read-out: INHIBITION
Summary of the method: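 Uninfected HepG2-A16-CD81EGFP cells, 3 × 10^3 per well, 1536-well, plated on prespotted compound at 10 μM final, parasite-free screening media added to match infected plates; puromycin 10 μM positive, DMSO 0.5% negative; run in parallel with 48 h PbLuc assay at 37 °C, 5% CO2; viability by CellTiter-Glo luminescence, normalized to controls.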

| Structure (SMILES) | cytotoxicity at 10 µM [%] |
| --- | --- |
| CNc1oc(COc2ccc3c(c2)OCO3)nc1C#N | -58.3 |
| Cc1nn(-c2ccccn2)c2c1C(c1cnn(C)c1)SCC(=O)N2 (stereo not given) | -44.1 |
| COc1ccc2cc(NC(=O)CCNc3ncccn3)cnc2c1 | -43 |
| Cn1cnc2cc(CCC(=O)Nc3n[nH]c(C4CC4)n3)ccc21 | 5.21 |
| Cn1cnnc1S(=O)(=O)C1CCN(C(=O)c2ccco2)CC1 | -2.28 |
| Cc1cccc(CN2CCC23CCCNC3)n1 (stereo not given) | 2.55 |
| COc1ccc(N2CCN(CC(O)c3ccc(C)cc3C)CC2)cc1 (stereo not given) | 11.8 |
| Cc1ccccc1N1CC2(CCN(S(=O)(=O)C3CC3)C2)CC1=O (stereo not given) | 3.12 |
| Cn1cc(CN2CC[C@H]3C[C@H](c4nc(C5CC5)cs4)O[C@@H]3C2)cn1 | -6.78 |
| COCCN1C[C@H]2[C@@H](C1)N(Cc1ccc(C)o1)CC[C@H]2OC | -8.34 |
| Cc1nn(C)c2cnn(CC(=O)NCc3ccccc3F)c12 | 7.8 |
| Cc1c(S(=O)(=O)N(CCc2ccccc2)Cc2ccn(C)n2)cnn1C | 3.82 |
| COCCC(=O)NCc1ccc(-c2ncncc2C(=O)N(C)C)cc1 | 4.45 |
| CN(C)Cc1cnc(C2CCN(C(=O)c3cccc(F)c3)C2)[nH]1 (stereo not given) | 2.54 |
| O=C(C1CCOCC1)N1CCCC1c1cncc(CN2CCCC2)n1 (stereo not given) | -0.802 |
| Cn1ccc(CN2CC(Cc3nccc4cc[nH]c34)C2)n1 | 9.51 |
| CCN(CC1CCOC1)C(=O)NCc1nnc2n1CCC2 (stereo not given) | 13.6 |
| NC(=O)CCCNC(=O)CCc1cc(Br)cs1 | 4.11 |
| CCOc1ccc(N(C)Cc2nc(C)c(C)o2)cc1 | 19.9 |
| COc1ccc(N2CCC(NC(=O)c3ccc(C#N)cc3)CC2)cc1 | -14.7 |
| O=C(Nc1ccccc1F)NC1(CO)CCOCC1 | -46.4 |
| Cc1noc(C(C)Nc2ccc3c(c2)CCC3)n1 (stereo not given) | 1.84 |

| Structure (SMILES) | cytotoxicity at 10 µM [%] |
| --- | --- |
| Cc1nn(C)c(C)c1C1CCCN1CCOc1ccccc1C#N (stereo not given) | 8.13 |
| CC(=O)NC1CCCN(Cc2ccc(OCc3ccccn3)cc2)C1 (stereo not given) | 1.41 |
| CN(C)CCCNc1ncnc2cccc(F)c12 | 9.66 |
| O=C(NC1(c2nnn(CC3CC3)n2)CCCC1)c1ccccc1 | 6.48 |
| CCCOC(=O)C(C)Sc1nnnn1C1CCOCC1 (stereo not given) | 18.1 |
| Cc1ccc(OCCC(=O)NC(C)c2ccncc2)cc1 (stereo not given) | -3.86 |
| CCC(CNC1CCN(C(C)=O)CC1)Oc1ccccc1Cl (stereo not given) | -13.4 |
| CN(Cc1cccs1)C(=O)CNC1CCc2ncnn2C1 (stereo not given) | 3.03 |
| CCOc1ccc(C(=O)NCCCNc2ncccn2)cc1 | 11.5 |
| Cn1c2ncccc2c(=O)n1CC(=O)Nc1ccc(F)c(F)c1 | 16.5 |
| CCNC(=O)NC1CN(Cc2ccccc2N(C)C)C[C@@H]1OC (stereo not given in full) | -8.11 |
| COc1ccc(C(C)N2CCC(C(=O)NC3CC3)CC2)cc1Cl (stereo not given) | -50.6 |
| CCC(=O)NC1CCCN(Cc2ccc(-n3ccnc3)cc2)C1 (stereo not given) | -47.8 |
| Cc1cc(C(=O)N2CCc3c(ncn3CCc3ccccc3)C2)on1 | -3.58 |
| CCN(CC)S(=O)(=O)N1CCCN(CC2CCCO2)CC1 (stereo not given) | 5.69 |
| CC1CCCN(c2ccccc2OCC(=O)NC2CCOCC2)C1 (stereo not given) | -23.5 |
| CCOCCC(=O)NCc1ccnc(NC2CC2)c1 | 0.545 |
| O=C(O)c1ccc(F)c(S(=O)(=O)Nc2ccc(-n3cccn3)c(Cl)c2)c1 | 2.24 |
| CC(C)c1noc(CN(Cc2cccs2)C2CC2)n1 | -9.15 |
| O=C(COc1cccc2c1CCC2=O)NCCOc1ccccc1 | 10.5 |
| CC(C)C(=O)N1CCN(Cc2csc(-c3ncccn3)n2)CC1 | -5.1 |
| COCC(=O)N1CCC2(CCC2NC(=O)c2ccn(C)c2)CC1 (stereo not given) | -76.4 |

| Structure (SMILES) | cytotoxicity at 10 µM [%] |
| --- | --- |
| CN(Cc1cccnc1)CC1CN(C(N)=O)Cc2nccn2C1 (stereo not given) | -80.3 |
| Cc1ccc2c(c1)C1(CCNCC1)CN2C(=O)C(C)C | -77 |
| O=C(c1ccnnc1)N1CCn2cc(CN3CCCCC3)nc2C1 | -74.9 |
| CC(=O)N1CCOC2(CCCN(C(=O)c3ccc(Cl)cc3)C2)C1 (stereo not given) | -66.6 |
| CCNc1ncc(C(=O)N(C)CCc2nc3cc(Cl)ccc3[nH]2)cn1 | -45.8 |
| CCc1ncc(C(=O)N(CCOC)Cc2ccccc2F)cn1 | 0.728 |
| Cc1cc(C)n(CCCN(C)C(=O)[C@H]2CCCO2)n1 | -13.2 |
| O=C(CCC1CC1)N1CCC(n2cc(C3(O)CCCC3)nn2)CC1 | 9.4 |
| Cc1cc(C)nc(NCCSc2cnn[nH]2)n1 | 3.22 |
| Cc1ccsc1-c1nccn1CCN(C)S(C)(=O)=O | -7.36 |
| CS(=O)(=O)CC1CCCN(C(=O)Cn2cccc(C(F)(F)F)c2=O)C1 (stereo not given) | 4.1 |
| COCCN1CCCC2(CCN(c3nc(C)nc4ccsc34)C2)C1=O (stereo not given) | 10.7 |
| Cc1cnc(N)nc1N1CCN(CCCO)CC1 | 0.761 |
| CC(C)[C@H]1CN(Cc2ccccn2)C[C@@H]1NC(=O)CC1CCC1 | -2.57 |
| O=C(c1ccoc1)N1CCCN(CC2CCOc3ccccc3C2)CC1 (stereo not given) | 0.0531 |
| OC1(CN(Cc2cccnc2)C2CCCCC2)CNCCOC1 (stereo not given) | -21 |
| COc1nccc(N2CC[C@@H](N3CCCCCC3)[C@H](O)C2)c1C#N | -152 |
| CC(C)c1nnsc1CNC(=O)C1CCN(C(=O)C2CCCC2)CC1 | 1.05 |
| Cc1cccnc1CN1CCOC(Cc2cccc3ccccc23)C1 (stereo not given) | -2.43 |
| CC(C)C1=NOC(c2nc(Cc3ccccc3)no2)C1 (stereo not given) | -3.94 |
| CC(=O)NCC1CCC2(CCN(c3nccc(C4CCCC4)n3)CC2)O1 (stereo not given) | -4.43 |
| CC(C)c1cc(C(=O)N2CCN(CC3CC3)[C@@H]3CS(=O)(=O)C[C@@H]32)on1 | 3.05 |

| Structure (SMILES) | cytotoxicity at 10 µM [%] |
| --- | --- |
| N#Cc1ccc(CN2CCN(C(=O)C3CCC3)[C@@H]3CS(=O)(=O)C[C@@H]32)cc1 | -9.78 |
| CCOCCn1nc(C)cc1C(=O)N1CCOCC(CO)C1 (stereo not given) | -20 |
| Cc1ccccc1CSc1nc(N)cc(N2CC[C@@H](O)C2)n1 | 0.28 |
| CNc1cccc(C2CCCN(C(=O)c3ccncc3)C2)n1 (stereo not given) | -4.02 |
| Cc1cc(CN(C)C(=O)c2cccc(N3CCCS3(=O)=O)c2)no1 | -10.2 |
| CC(=O)c1cccc(S(=O)(=O)NCc2cccnc2N(C)C)c1 | 4.24 |
| c1csc(-c2nc(CN3CCCCC3Cn3cncn3)cs2)c1 (stereo not given) | -1.19 |
| CC(NC(=O)NCCCc1n[nH]c(N)c1C#N)c1cccc(Cl)c1 (stereo not given) | -4.14 |
| CCc1sc(C(=O)N2CCC(Nc3ccc(C)nn3)CC2)cc1C | 1.86 |
| Cc1ccc(NC2CCN(C(=O)c3ccc(C(N)=O)s3)CC2)nn1 | 1.8 |
| O=C(c1ccc2c(c1)OCCCO2)N1CCCC(n2ccnc2)C1 (stereo not given) | 0.893 |
| CC(C)c1nc(C2CCCN(C(=O)c3cccc4c3OCO4)C2)no1 (stereo not given) | -12 |
| CC1CCCN(C(=O)C2CCN(c3snc4ccccc34)CC2)C1 (stereo not given) | 10.1 |
| CC(=O)N1CCN(C(=O)NCc2ccc(Cl)s2)CC1 | -15.4 |
| CCc1nnc2n1CCN(CC(=O)Nc1sccc1C#N)C2 | -7.67 |
| CC(C)c1noc(CN2CCN(C(=O)c3ccccc3F)CC2)n1 | -8.08 |
| Cc1cnn(CCNCc2nc(-c3ccccc3Cl)no2)c1 | -9.91 |
| COc1cc(CNC(=O)NCc2c(C)cc(C)[nH]c2=O)ccc1C | -11.5 |
| Cc1nc(CN2CCCC(NCCOc3ccccc3)C2)no1 (stereo not given) | -7.98 |
| CC(C)(C)c1cnc(CN2CCC(c3ccnn3CCO)CC2)o1 | -3.15 |
| Cn1cc(C(=O)NCC2CCN(C(=O)NCC(F)(F)F)CC2)cn1 | -3.68 |
| O=C(CCN1CCCC1C1CCCCC1)N1CCc2sccc2C1 (stereo not given) | -11 |

| Structure (SMILES) | cytotoxicity at 10 µM [%] |
| --- | --- |
| COc1ccc(CNC(=O)Nc2cccnc2N2CCCC2)cc1O | -10.7 |
| CCN1CCN(C2CCN(Cc3ncc(C(C)(C)C)o3)CC2)C1=O | 2.05 |
| Cc1cnn(C2CCCN(C(=O)c3ccn(C)c(=O)c3)C2)c1 (stereo not given) | 4.55 |
| CCSCCC(=O)NS(=O)(=O)c1ccc2c(c1)OCCO2 | 0.35 |
| Cn1cc([C@@H]2CN(S(=O)(=O)c3cccs3)C[C@H]2N)c2ccncc21 | 1.44 |
| CC(C)(C)C(=O)NC(c1nccs1)C1CCN(CC2CCCCC2)CC1 (stereo not given) | 6.5 |
| Cc1cccc(CN2CCC3(CCN(c4ncccn4)CC3)C2=O)c1 | 5.32 |
| CN(C)C(=O)N1C[C@@H]2CCCO[C@@H]2[C@H](N(C)Cc2ccco2)C1 | -7.82 |
| COCCN1CC[C@@H]2OC[C@H](C(=O)NCc3cccs3)C[C@@H]2C1 | 2.7 |
| C[C@@H]1CN(C(=O)c2cccs2)C[C@]12CCN(CCN(C)C)C2=O | 4.4 |
| CCOCC1CN(Cc2cccc(C#N)c2)Cc2nccn2C1 (stereo not given) | -8.22 |
| c1csc(CN2CCCn3cnc(CN4CCCC4)c3C2)c1 | -72.7 |
| Cc1cnc(N2CC[C@@H]3O[C@@H](COCc4ccccn4)CC[C@@H]32)nc1 | -88.3 |
| CC(C)c1nn(C)c(Cl)c1CNCC(O)c1cccc(F)c1 (stereo not given) | -1.83 |
| Cc1ccc(N2CCO[C@H]3CN(Cc4ccoc4)C[C@H]32)nn1 | -70.7 |
| COc1ccc(CN2C[C@H](OCC3CCOCC3)[C@H]3COC[C@H]32)cc1 | -9.78 |
| CCOCC1CN(Cc2ccc(F)cc2)Cc2nn(C)cc21 (stereo not given) | -83.3 |
| O=C(c1cccnc1)N1CCn2nnc(COc3ccccn3)c2C1 | -76.2 |
| COC(=O)c1ccc(CN(C(C)C)C(C)C)o1 | 2.21 |
| O=C(c1ccc(F)cc1F)N1C[C@@H]2CC[C@H]1CN(Cc1ccccc1)C2 | 5.04 |
| CC(C)c1cc(C(=O)N2C[C@@H]3CC[C@H]2CN(Cc2ccccn2)C3)no1 | 2.46 |
| CC(C)CCN1C[C@@H]2C[C@H](C(=O)Nc3cccnc3)[C@H](C1)O2 | -82.5 |
